Experimental data published in ChEMBL document CHEMBL1667800, “Synthesis, DNA/RNA affinity and antitumour activity of new aromatic diamidines linked by 3,4-ethylenedioxythiophene” (Eur J Med Chem, 2011).
Activity calls are given as the source filed them. The rule behind the calls is not given here.

Legend:
Calf thymus DNA [1] = assay: Binding affinity to calf thymus DNA assessed as DNA CD band at compound over DNA molar ratio of > 0.3 by circular dichroism titration; type: nucleic-acid assay; conditions: Bos taurus
Outline: (§1)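 CD titration of polynucleotide (2.0 × 10^-5 mol dm^-3, as phosphate) with added compound over a range of r = [compound]/[polynucleotide]. Na-cacodylate buffer, pH 7.0, I = 0.05 mol dm^-3, 1 cm quartz cuvette. ct-DNA was sonicated and filtered before use. Changes in the polynucleotide CD band and induced CD bands were followed.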

Calf thymus DNA [2] = assay: Binding affinity to calf thymus DNA minor groove assessed as DNA CD band at compound over DNA molar ratio of < 0.2 by circular dichroism titration; type: nucleic-acid assay; conditions: Bos taurus; outline: as §1
Nucleic Acid [3] = assay: Binding affinity to ds-RNA assessed as RNA CD band at compound over RNA molar ratio of < 0.2 by circular dichroism titration; type: nucleic-acid assay; outline: as §1
Calf thymus DNA [4] = assay: Binding affinity to calf thymus DNA assessed as melting temperature at compound over DNA molar ratio of 0.1 at pH 7 by thermal denaturation assay; type: nucleic-acid assay; conditions: Bos taurus
Outline: (§2)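 Thermal melting of ds-polynucleotide (ct-DNA or poly A-poly U) alone and with compound at the given r, Na-cacodylate pH 7.0, I = 0.05 mol dm^-3. Absorbance at 260 nm was followed versus temperature, with compound absorbance subtracted and the curve normalized. Tm was taken from the first-derivative maximum or by tangent. ΔTm = Tm(complex) − Tm(free nucleic acid).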

Calf thymus DNA [5] = assay: Binding affinity to calf thymus DNA assessed as melting temperature at compound over DNA molar ratio of 0.2 at pH 7 by thermal denaturation assay; type: nucleic-acid assay; conditions: Bos taurus; outline: as §2
Calf thymus DNA [6] = assay: Binding affinity to calf thymus DNA assessed as melting temperature at compound over DNA molar ratio of 0.3 at pH 7 by thermal denaturation assay; type: nucleic-acid assay; conditions: Bos taurus; outline: as §2
Nucleic Acid [7] = assay: Binding affinity to polu A-poly U assessed as melting temperature at compound over DNA molar ratio of 0.3 at pH 7 by thermal denaturation assay; type: nucleic-acid assay; outline: as §2
MCF7 = assay: Cytotoxicity against human MCF7 cells after 72 hrs by MTT assay; type: functional; conditions: MCF7, 72 h
Outline: (§3)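 Cells were seeded at 2 × 10^4 cells/mL and attached overnight at 37 °C, 5% CO2. They were then exposed for 72 h to compounds from aqueous stocks (working solutions 10^-3–10^-6 mol dm^-3). MTT was added for 4 h at 37 °C, formazan dissolved in DMSO, and absorbance read at 570 nm. GI50 is the mean ± SD of three independent experiments run in triplicate.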

NCI-H358 = assay: Cytotoxicity against human NCI-H358 cells after 72 hrs by MTT assay; type: functional; conditions: NCI-H358, 72 h; outline: as §3
Caco-2 = assay: Cytotoxicity against human Caco2 cells after 72 hrs by MTT assay; type: functional; conditions: Caco-2, 72 h; outline: as §3
HEp-2 = assay: Cytotoxicity against human Hep2 cells after 72 hrs by MTT assay; type: functional; conditions: HEp-2, 72 h; outline: as §3
HeLa = assay: Cytotoxicity against human HeLa cells after 72 hrs by MTT assay; type: functional; outline: as §3
AGS = assay: Cytotoxicity against human AGS cells after 72 hrs by MTT assay; type: functional; outline: as §3
MIA PaCa-2 = assay: Cytotoxicity against human MIAPaCa2 cells after 72 hrs by MTT assay; type: functional; conditions: MIA PaCa-2, 72 h; outline: as §3
[8] = Cytotoxicity against MDCK cells after 72 hrs by MTT assay; type: cell-based, Canis lupus familiaris; conditions: dog; outline: as §3
Calf thymus DNA [9] = assay: Binding affinity to calf thymus DNA assessed as hyperchromic effect at compound over DNA molar ratio of 0.2 by UV-Vis spectra; type: nucleic-acid assay; conditions: Bos taurus; in the assay text read “hypochromic effect” for “hyperchromic effect”
Outline: (§4)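 UV-Vis titration of compound (c = 1.97 × 10^-5 mol dm^-3 in the shown example) with ct-DNA. Na-cacodylate buffer, pH 7.0, I = 0.05 mol dm^-3, 1 cm quartz cuvette. Absorbance at the maximum was tracked against c(ct-DNA). Ks and n were obtained by non-linear least-squares Scatchard fitting.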

Calf thymus DNA [10] = assay: Binding affinity to calf thymus DNA assessed as batochromic effect at compound over DNA molar ratio of 0.2 by UV-Vis spectra; type: nucleic-acid assay; conditions: Bos taurus; outline: as §4
Calf thymus DNA [11] = assay: Binding affinity to calf thymus DNA assessed as batochromic effect at compound over DNA molar ratio of 0.2 by fluorimetric titration; type: nucleic-acid assay; conditions: Bos taurus
Outline: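 Fluorimetric titration of compound (about 1.0 × 10^-6 mol dm^-3) with ct-DNA. Excitation above 360 nm to avoid inner-filter effects. Na-cacodylate buffer, pH 7.0, I = 0.05 mol dm^-3. Emission at the maximum was plotted against c(ct-DNA). Ks and n were obtained by non-linear Scatchard fitting.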

Calf thymus DNA [12] = assay: Binding affinity to calf thymus DNA assessed as hyperchromic effect at compound over DNA molar ratio of 0.5 by UV-Vis spectra; type: nucleic-acid assay; conditions: Bos taurus; in the assay text read “hypochromic effect” for “hyperchromic effect”; outline: as §4
Nucleic Acid [13] = assay: Binding affinity to ds-RNA assessed as RNA CD band at compound over RNA molar ratio of > 0.2 by circular dichroism titration; type: nucleic-acid assay; outline: as §1
Calf thymus DNA [14] = assay: Binding affinity to calf thymus DNA assessed as hyperchromic effect at compound over DNA molar ratio of 0.4 by UV-Vis spectra; type: nucleic-acid assay; conditions: Bos taurus; in the assay text read “hypochromic effect” for “hyperchromic effect”; outline: as §4

SMILES	Activity (Calf thymus DNA [1])	Activity (Calf thymus DNA [2])	Activity (Nucleic Acid [3])	ΔTm (Calf thymus DNA [4]) [°C]	ΔTm (Calf thymus DNA [5]) [°C]	ΔTm (Calf thymus DNA [6]) [°C]	ΔTm (Nucleic Acid [7]) [°C]	Activity (Calf thymus DNA [9])	Activity (Calf thymus DNA [10])	Activity (Calf thymus DNA [11])	GI50 (MCF7) [µM]	GI50 (NCI-H358) [µM]	GI50 (Caco-2) [µM]	GI50 (HEp-2) [µM]	GI50 (HeLa) [µM]	GI50 (AGS) [µM]	GI50 (MIA PaCa-2) [µM]	GI50 at 72 h [8] [µM]	other results
CC(C)CNC(=N)c1ccc(-c2sc(-c3ccc(C(=N)NCC(C)C)cc3)c3c2OCCO3)cc1	Active	Active	inactive	9	9	15	5.2	Active	Active	Active	7.3	73.3	42.8	9.9	18.8	59.3	4.9	59.7	–
N=C(Nc1ccccc1)c1sc(C(=N)Nc2ccccc2)c2c1OCCO2	–	–	–	–	–	0	0	–	–	–	129	112	134	100	138	114	128	79.5	–
CC(C)NC(=N)c1ccc(-c2sc(-c3ccc(C(=N)NC(C)C)cc3)c3c2OCCO3)cc1	Active	Active	inactive	8.4	11.1	12.3	5.8	–	Active	Active	67.5	113	76.5	9	72.3	72.3	13	65.3	Activity (Nucleic Acid [13]): Active; Activity (Calf thymus DNA [14]): Active

Further lines, with some results ahead:

Activity (Calf thymus DNA [1])	Activity (Calf thymus DNA [2])	Activity (Nucleic Acid [3])	ΔTm (Calf thymus DNA [4]) [°C]	ΔTm (Calf thymus DNA [5]) [°C]	ΔTm (Calf thymus DNA [6]) [°C]	ΔTm (Nucleic Acid [7]) [°C]	Activity (Calf thymus DNA [9])	Activity (Calf thymus DNA [10])	Activity (Calf thymus DNA [11])	SMILES	GI50 (MCF7) [µM]	GI50 (NCI-H358) [µM]	GI50 (Caco-2) [µM]	GI50 (HEp-2) [µM]	GI50 (HeLa) [µM]	GI50 (AGS) [µM]	GI50 (MIA PaCa-2) [µM]	GI50 at 72 h [8] [µM]	other results
Active	Active	inactive	11.8	> 16	> 16	8.2	Active	Active	Active	c1cc(-c2sc(-c3ccc(C4=NCCCN4)cc3)c3c2OCCO3)ccc1C1=NCCCN1	8.4	98.7	101	97.7	97.5	81.7	64.7	82	–
Active	Active	inactive	12.2	> 16	> 16	12.6	–	Active	Active	N=C(N)c1ccc(-c2sc(-c3ccc(C(=N)N)cc3)c3c2OCCO3)cc1	25	33	13	9.3	32.3	116	9.3	7.1	Activity (Calf thymus DNA [12]): Active
Active	Active	inactive	12.3	15.2	> 16	1.4	Active	Active	Active	N=C(NC1CCCC1)c1ccc(-c2sc(-c3ccc(C(=N)NC4CCCC4)cc3)c3c2OCCO3)cc1	7.8	62.2	41	61.3	26.7	45	10.9	50	–
